Data set [1] can be described thus: Stability in rat plasma assessed as parent compound remaining at 100 uM measured after 1 hr by HPLC analysis (reference value: 49 to 86%). Conditions: read-out: Stability. It counts as ADME, cell-free.
The target of data set [2] is T1, cathepsin K (Homo sapiens, UniProt P43235).
T1 sequence (P43235 whole entry): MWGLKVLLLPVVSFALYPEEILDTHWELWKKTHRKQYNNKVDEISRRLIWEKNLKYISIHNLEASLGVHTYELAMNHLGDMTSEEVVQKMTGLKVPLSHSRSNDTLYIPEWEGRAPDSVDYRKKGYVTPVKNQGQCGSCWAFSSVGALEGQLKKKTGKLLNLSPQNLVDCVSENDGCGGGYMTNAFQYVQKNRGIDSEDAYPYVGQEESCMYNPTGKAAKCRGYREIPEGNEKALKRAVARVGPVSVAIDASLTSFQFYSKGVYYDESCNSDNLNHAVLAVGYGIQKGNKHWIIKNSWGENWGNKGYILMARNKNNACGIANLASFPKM
Kind of data set: Substrate activity at recombinant human cathepsin K expressed in Escherichia coli assessed as compound cleavage at 100 uM after 1 hr by HPLC analysis. To be noted: read-out: Drug degradation. In kind it is ADME. An outline of the steps:
(§1)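 Human procathepsin K, recombinant from E. coli, was activated for 40 min at room temperature in 50 mM NaOAc-HOAc with 200 mM NaCl, pH 4.1. Final assay had 0.2 µM enzyme in 50 mM MES pH 5.5, 2 mM EDTA, 4 mM DTT and 0.15% chondroitin sulfate. Conjugates or the standard substrate Cbz-Leu-Arg-AMC were at 100 µM. Incubation was at 37 °C with HPLC at UV 240 nm; cleavage was taken from release of 4-aminobenzyl alcohol and its DTT adduct.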

The target of data set [3] is T2, cathepsin K (Rattus norvegicus, UniProt O35186).
T2 sequence (O35186 whole entry): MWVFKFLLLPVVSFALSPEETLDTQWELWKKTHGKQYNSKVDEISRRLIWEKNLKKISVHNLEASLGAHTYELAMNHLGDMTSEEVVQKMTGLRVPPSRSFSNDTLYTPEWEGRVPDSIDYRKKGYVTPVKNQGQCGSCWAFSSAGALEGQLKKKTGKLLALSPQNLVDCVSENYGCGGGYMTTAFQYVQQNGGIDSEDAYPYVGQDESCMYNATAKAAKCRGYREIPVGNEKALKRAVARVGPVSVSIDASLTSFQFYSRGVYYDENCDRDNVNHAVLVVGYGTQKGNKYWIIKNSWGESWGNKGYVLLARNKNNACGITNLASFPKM
Kind of data set: Substrate activity at recombinant rat cathepsin K expressed in Escherichia coli assessed as compound cleavage at 100 uM after 1 hr by HPLC analysis. In kind it is ADME. To be noted: read-out: Drug degradation. Put shortly:
(§2)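 Rat cathepsin K was recombinant, expressed in E. coli, and used at 0.2 µM final in 50 mM MES pH 5.5 with 2 mM EDTA, 4 mM DTT and 0.15% chondroitin sulfate. Conjugates or the standard substrate Cbz-Leu-Arg-AMC were at 100 µM and incubated at 37 °C. Aliquots were run by HPLC at UV 240 nm. Cleavage was calculated from the appearance of 4-aminobenzyl alcohol plus its DTT-trapped adduct.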

The target in data set [4] is T1, cathepsin K. Kind of data set: Substrate activity at recombinant human cathepsin K expressed in Escherichia coli assessed as compound cleavage at 100 uM after 3 hrs by HPLC analysis. It counts as ADME. To be noted: read-out: Drug degradation. An outline of the steps: as §1
Data set [5] is described as follows: Stability in rat plasma assessed as parent compound remaining at 100 uM measured after 2 hrs by HPLC analysis (reference value: 49 to 86%). In kind it is ADME, cell-free. To be noted: read-out: Stability.
Data set [6] can be described thus: Stability in rat plasma assessed as parent compound remaining at 100 uM measured after 4 hrs by HPLC analysis (reference value: 49 to 86%). To be noted: read-out: Stability. It counts as ADME, cell-free.
Data set [7] is described as follows: Stability in rat plasma assessed as parent compound remaining at 100 uM measured after 24 hrs by HPLC analysis (reference value: 49 to 86%). It counts as ADME, cell-free. Conditions: read-out: Stability.
A short description of data set [8]: Stability in rat serum assessed as parent compound remaining at 100 uM measured after 1 hr by HPLC analysis (reference value: 93 to 97%). In kind it is ADME, cell-free. Conditions: read-out: Stability.
The nature of data set [9]: Stability in rat serum assessed as parent compound remaining at 100 uM measured after 2 hrs by HPLC analysis (reference value: 93 to 97%). In kind it is ADME, cell-free. To be noted: read-out: Stability.
Data set [10] in a line: Stability in rat serum assessed as parent compound remaining at 100 uM measured after 4 hrs by HPLC analysis (reference value: 93 to 97%). In kind it is ADME, cell-free. To be noted: read-out: Stability.
A short description of data set [11]: Stability in rat serum assessed as parent compound remaining at 100 uM measured after 24 hrs by HPLC analysis (reference value: 93 to 97%). In kind it is ADME, cell-free. Conditions: read-out: Stability.
The target of data set [12] is T1, cathepsin K. Kind of data set: Substrate activity at recombinant human cathepsin K expressed in Escherichia coli assessed as compound cleavage at 100 uM after 2 hrs by HPLC analysis. In kind it is ADME. To be noted: read-out: Drug degradation. Put shortly: as §1
Data set [13] concerns the target T2, cathepsin K. Kind of data set: Substrate activity at recombinant rat cathepsin K expressed in Escherichia coli assessed as compound cleavage at 100 uM after 2 hrs by HPLC analysis. It counts as ADME. Conditions: read-out: Drug degradation. An outline of the steps:
as §2

Data set [14] addresses T2, cathepsin K. Kind of data set: Substrate activity at recombinant rat cathepsin K expressed in Escherichia coli assessed as compound cleavage at 100 uM after 20 hrs by HPLC analysis. In kind it is ADME. To be noted: read-out: Drug degradation. Put shortly:
as §2

The nature of data set [15]: Solubility of the compound in phosphate buffer at 2 mg/ml. In kind it is physicochemical. Put shortly: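 Conjugate tested for dissolution at the dosing concentration of 2 mg/mL in PBS alone, then in PBS formulations containing surfactants (PEG400, Tween, Cremaphor). Solutions were judged by visual clarity (homogeneous versus cloudy).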
The subject of a further data set is Plasma. Kind of data set: Drug metabolism in Sprague-Dawley rat plasma assessed as tritium label liberation in presence of bone powder. In kind it is ADME, cell-free. An outline of the steps:
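Tritiated conjugate was incubated in rat plasma at 37 °C. At fixed times up to 24 h the mixture was stirred with bovine bone powder to adsorb intact conjugate and any cleaved bisphosphonate. The supernatant was then scintillation counted as unbound, liberated tritium.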

Data set [16] has as its system Bone. Kind of data set: Drug uptake in Sprague-Dawley rat bone at 1 mg/kg, iv after 6 hrs. In kind it is ADME, organism-based, Bone element. Conditions: in vivo.
Data set [17] deals with Bone. Kind of data set: Half life in iv dosed Sprague-Dawley rat bone administered as single dose using radiolabeled compound. In kind it is ADME, organism-based, Bone element. To be noted: in vivo. An outline of the steps: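 Female Sprague Dawley rats, about 13 weeks old on receipt, got a single tail-vein bolus of 5.0 mg/kg conjugate. The dose held 8.90 µCi [3H] and 1.77 µCi [14C] label, in 10% poloxamer 188 brought to pH 8.0 with NaHCO3 and diluted 1:1 with PBS. Groups of 3 were killed at 6 h and 1, 7, 14 and 28 days. Femurs were oxidized and counted, with skeleton taken as 8% of body weight, and label loss from bone gave half-times.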

For data set [18], the system named is Bone. Kind of data set: Drug uptake in Sprague-Dawley rat bone at 0.2 uci, iv administered as single dose using 14C-labeled compound after 4 hrs. It counts as ADME, organism-based, Bone element. Conditions: in vivo.

For `CC(C)C[C@H](NC(=O)OCc1ccccc1)C(=O)N[C@@H](CCCNC(=N)N)C(=O)Nc1ccc(COC(=O)NCCCC(O)(P(=O)(O)O)P(=O)(O)O)cc1`, the remaining at 1 h, 100 µM in data set [1] is 78%; in data set [8] it was 97%. Also, the results for the metabolised at 1 h, 100 µM on cathepsin K [2] and on cathepsin K [3] were 66% and 73%, respectively. The metabolised at 3 h, 100 µM on cathepsin K [4] stood at 79%. Also, the remaining at 2 h, 100 µM in data set [5] stood at 78%; in data set [9], 95%. The remaining at 4 h, 100 µM in data set [6] was 64%; in data set [10], 86%. Besides, the remaining at 24 h, 100 µM in [7] was 59%; in [11] it was 70%. Also, the values for the metabolised at 2 h, 100 µM on cathepsin K [12] and on cathepsin K [13] were 75% and 80%, respectively. Besides, the metabolised at 20 h, 100 µM at cathepsin K [14] was 95%.

For `CCOC(=O)CCCCCCN1C(=O)CC[C@@H]1/C=C/[C@@H](OC(=O)Cc1ccc(COC(=O)N[C@@H](CC(C)C)C(=O)N[C@@H](CCCNC(=N)N)C(=O)Nc2ccc(COC(=O)NCCCC(O)(P(=O)(O)O)P(=O)(O)O)cc2)cc1)C(F)(F)c1ccccc1`, the solubility result in [15] was “Insoluble”.

For `CCCCC[C@@H](/C=C/[C@H]1[C@H](O)CC(=O)[C@@H]1C/C=C\CCCC(=O)O)OC(=O)CSCCCC(P(=O)(O)O)P(=O)(O)O`, the Drug metabolism with Plasma was 15%. Moreover, in the data set on Bone [16], the Drug uptake is recorded as 3.5%. The compound further displayed a t1/2 with Bone [17] of 4 to 5 days.

Take `N=C(N)NCCC[C@H](NC(=O)[C@@H]1CCCN1C(=O)OCc1ccccc1)C(=O)Nc1ccc(COC(=O)NCCCC(O)(P(=O)(O)O)P(=O)(O)O)cc1`: the values for the remaining at 1 h, 100 µM in data set [1] and in data set [8] were 95% and 89%, respectively. For the same compound, the figures for the metabolised at 1 h, 100 µM at cathepsin K [2] and at cathepsin K [3] were 90% and 5%, respectively. The remaining at 2 h, 100 µM in data set [5] is 90%; in data set [9], 78%. Also, the remaining at 4 h, 100 µM in data set [6] was 90%; in data set [10] it was 77%. Besides, the remaining at 24 h, 100 µM is 65% in data set [7] and 69% in data set [11]. The figures for the metabolised at 2 h, 100 µM at cathepsin K [12] and on cathepsin K [13] were 98% and 10%, respectively. Further, at cathepsin K [14], the metabolised at 20 h, 100 µM was determined as 52%.

In the data set on Bone [18], `CCCCC[C@H](O)/C=C/[C@H]1[C@H](O)CC(=O)[C@@H]1C/C=C\CCCC(=O)NCCCC(O)(P(=O)(O)O)P(=O)(O)O` registered a Drug uptake of 15 %ID.
